Out of some 2,500 compounds screened, about 460 (18%) were called active. The list is a sample of the results. A number with no mark means an inactive call.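 How the source made its calls: active means mean activation above a cutoff of low control average plus 3 SD from the earlier screen (cut at about 12% in these data); inactive means the rest.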

The nature of the assay: compound fluorescence interference without thin filaments, confirmation, artefact control for cardiac RTF calcium sensitizer project, biochemical (AID 504382). The conditions noted are these: IANBD fluorescence interference counterscreen, buffer, EC20 Ca2+; at 7.2 µM; active compounds read high; scaled: EC20 calcium 0, EC100 calcium 100. In short, it runs like this: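 Technique: fluorescence, 480/540 nm / Medium: MOPS-based buffer with KCl, MgCl2, EGTA, NTA, DTT, pH 7.2 / Probe or stimulus: calcium at EC20 level, 0.472 mM final / Repeats: triplicate wells per compound / Times: 15 min compound exposure at 25 °C / Measure: compound fluorescence interference relative to control well signal range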
On the technique in general: The purpose of a counterscreen is to sort out artefacts and off-target activity.
Turning to `Fc1ccc(-c2[nH]ncc2CN(CC2CCC2)CC2CCCO2)c(F)c1` (stereo unspecified), the fluorescence artifact activation is 8.43%.

Consider `COc1ccc(/C=C/C(=O)c2nc3ccccc3n2CC(=O)c2ccc(OC)cc2)cc1`, for which the fluorescence artifact activation is -0.1%.

As for `Clc1ccccc1/C=N/NC1=Nc2cccc3cccc1c23`, the fluorescence artifact activation was 0.08%.

Take `CC(=O)NC(Cc1ccc(F)c(F)c1)C(=O)NC1CCN(S(=O)(=O)c2ccc(C)cc2)CC1` (stereo unspecified): the fluorescence artifact activation was -0.07%.

As for `COc1ccccc1NS(=O)(=O)c1ccccc1C#N`, the fluorescence artifact activation is -0.04%.

For the molecule `O=C(O)c1ccccc1C1=Nc2ccc(O)cc2Oc2cc(O)ccc21`, the fluorescence artifact activation was 0.18%.

Regarding `Cc1nc(-c2ccc(C#N)cc2)cs1`, the fluorescence artifact activation was -0.01%.

For the molecule `CSCCC(NC(=O)c1ccccc1Cl)C(=O)N1CCC1` (stereo unspecified), the fluorescence artifact activation was -0.06%.

On to `Cc1cc(/C=C2\NC(=S)N(C)C2=O)ccc1N1CCCC1`, for which the fluorescence artifact activation is 2.17%.

For `Cc1ccc(CNC(=O)c2cccc3c2C(=O)c2ccc(N4CCCCC4)cc2S3(=O)=O)cc1`, the fluorescence artifact activation is -0.01%.

Turning to `CC(C)c1ccc(C2c3[nH]c4ccccc4c3C[C@H]3C(=O)N(c4ccccc4C(=O)N4CCC(C(=O)O)CC4)C(=O)N23)cc1` (stereo partly specified), the fluorescence artifact activation was 0.07%.

`COc1cccc(CNC(=O)C2CCCN(c3nc4ccccc4o3)C2)c1` (stereo unspecified): the fluorescence artifact activation is 0.08%.

Turning to `CCN(CC(=O)Nc1ccccc1C(=O)NC1CC1)Cc1cccs1`, the fluorescence artifact activation was 25.6% (active).

For the molecule `O=C(C1=C[C@@H](c2ccc(Br)cc2)C[C@@H](OCc2ccc(CO)cc2)O1)N1CCN(Cc2ccc3c(c2)OCO3)CC1`, the fluorescence artifact activation was 0.02%.

In the case of `CCCCCCC(=O)N/N=C/c1ccco1`, the fluorescence artifact activation is 0.06%.

For the molecule `CC(C)NC(=O)/C(C#N)=C/c1ccc(N(C)C)o1`, the fluorescence artifact activation is 0.18%.

Take `Brc1ccc(-c2cnnc(N3CCCC3)n2)cc1`: the fluorescence artifact activation is 66.5% (active).

Regarding `Cc1cc(/C=N/NC(N)=S)c(O)c(/C=N/NC(N)=S)c1`, the fluorescence artifact activation was 181% (active).

Take `COc1ccc(/C=C/C(=O)NC(=S)Nc2ccc(C(=O)O)cc2)cc1`: the fluorescence artifact activation was 6.95%.

On to `O=C(Nc1ccc(Cl)c(Cl)c1)Nc1ccc([N+](=O)[O-])cn1`, for which the fluorescence artifact activation is 8.85%.

Take `CCN(CC)S(=O)(=O)c1ccc2[nH]cc(C(=O)NCCN3CCCCCC3)c(=O)c2c1`: the fluorescence artifact activation is 14.6% (active).

As to `N#CCCN(C(=O)c1ccco1)c1ccccc1`, the fluorescence artifact activation was 1610% (active).

Turning to `O=C(c1cc(Cl)ccc1O)N1CCN(S(=O)(=O)c2cccs2)CC1`, the fluorescence artifact activation is 114% (active).

Regarding `Cc1cccc(NC2=Nc3ccccc3N3C2=Nc2c(c(C)nn2-c2ccccc2)C3c2ccc(O)c(O)c2)c1` (stereo unspecified), the fluorescence artifact activation was 96.4% (active).

Consider `CCN1/C(=C\c2ccc3cc(C)ccc3[n+]2CC)Sc2cc(C)c(C)cc21`, for which the fluorescence artifact activation was 0.1%.

For the molecule `N#CC1(NC(=O)CN2CCN(S(=O)(=O)c3ccccc3F)CC2)CCCC1`, the fluorescence artifact activation was -0.12%.

For the origin of these results see PubChem BioAssay AID504382 (The Scripps Research Institute Molecular Screening Center, 2011).
